The M2OR odorant receptor database
Numbering of substitutions follows the chain as printed.

How the values were obtained:
Details in all cases: stereoisomer not certain
OR52N4 (Homo sapiens) = molecular target: T1, OR52N4 (Homo sapiens) (UniProt Q8NGI2)
T1 sequence (whole entry): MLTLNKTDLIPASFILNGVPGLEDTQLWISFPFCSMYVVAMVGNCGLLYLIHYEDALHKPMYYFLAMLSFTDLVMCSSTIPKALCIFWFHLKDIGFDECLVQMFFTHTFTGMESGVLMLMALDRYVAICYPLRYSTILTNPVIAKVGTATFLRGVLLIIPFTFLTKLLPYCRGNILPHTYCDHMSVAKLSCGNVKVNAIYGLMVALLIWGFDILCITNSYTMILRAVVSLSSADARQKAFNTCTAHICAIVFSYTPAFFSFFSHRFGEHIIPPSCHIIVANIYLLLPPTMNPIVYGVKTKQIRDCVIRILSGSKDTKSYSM
Outline: (§1)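 Transient luciferase assays in mammalian cell lines were common, though methods varied by source. The values come from published papers and their supplementary material, with extra details from the original authors when needed. Responsive refers to a measured signal the original authors judged statistically different from baseline, and non-responsive (inactive) to the remainder.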

OR52N5 (Homo sapiens) = molecular target: T2, OR52N5 (Homo sapiens) (UniProt Q8NH56)
T2 sequence (whole entry): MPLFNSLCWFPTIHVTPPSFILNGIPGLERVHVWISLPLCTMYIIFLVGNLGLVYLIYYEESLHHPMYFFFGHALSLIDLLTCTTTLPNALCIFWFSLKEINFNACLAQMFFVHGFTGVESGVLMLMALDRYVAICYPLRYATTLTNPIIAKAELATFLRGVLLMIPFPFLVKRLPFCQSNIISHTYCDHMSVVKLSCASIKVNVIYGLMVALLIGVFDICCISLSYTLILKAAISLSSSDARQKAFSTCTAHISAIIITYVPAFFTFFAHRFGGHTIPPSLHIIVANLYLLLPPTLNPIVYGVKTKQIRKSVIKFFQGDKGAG
Outline: as §1

OR52R1 (Homo sapiens) = molecular target: T3, OR52R1 (Homo sapiens) (UniProt Q8NGF1)
T3 sequence (whole entry): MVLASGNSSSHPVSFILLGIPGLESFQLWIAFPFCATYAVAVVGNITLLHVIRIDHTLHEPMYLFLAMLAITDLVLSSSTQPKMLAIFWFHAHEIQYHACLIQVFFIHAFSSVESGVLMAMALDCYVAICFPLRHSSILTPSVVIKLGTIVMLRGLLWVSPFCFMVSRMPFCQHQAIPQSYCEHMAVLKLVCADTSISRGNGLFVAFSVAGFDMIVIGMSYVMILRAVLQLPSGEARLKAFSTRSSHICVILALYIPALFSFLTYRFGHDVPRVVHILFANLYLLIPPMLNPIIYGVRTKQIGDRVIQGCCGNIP
Outline: as §1

OR52W1 (Homo sapiens) = molecular target: T4, OR52W1 (Homo sapiens) (UniProt Q6IF63)
T4 sequence (whole entry): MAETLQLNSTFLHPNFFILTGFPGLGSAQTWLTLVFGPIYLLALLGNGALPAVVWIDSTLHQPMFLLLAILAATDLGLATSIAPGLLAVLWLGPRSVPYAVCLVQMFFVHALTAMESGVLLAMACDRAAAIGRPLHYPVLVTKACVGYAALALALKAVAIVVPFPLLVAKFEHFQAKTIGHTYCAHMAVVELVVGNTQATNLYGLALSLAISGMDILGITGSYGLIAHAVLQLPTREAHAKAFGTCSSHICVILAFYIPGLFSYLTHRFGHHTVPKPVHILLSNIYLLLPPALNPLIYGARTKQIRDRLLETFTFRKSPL
Outline: as §1

OR56A1 (Homo sapiens) = molecular target: T5, OR56A1 (Homo sapiens) (UniProt Q8NGH5)
T5 sequence (whole entry): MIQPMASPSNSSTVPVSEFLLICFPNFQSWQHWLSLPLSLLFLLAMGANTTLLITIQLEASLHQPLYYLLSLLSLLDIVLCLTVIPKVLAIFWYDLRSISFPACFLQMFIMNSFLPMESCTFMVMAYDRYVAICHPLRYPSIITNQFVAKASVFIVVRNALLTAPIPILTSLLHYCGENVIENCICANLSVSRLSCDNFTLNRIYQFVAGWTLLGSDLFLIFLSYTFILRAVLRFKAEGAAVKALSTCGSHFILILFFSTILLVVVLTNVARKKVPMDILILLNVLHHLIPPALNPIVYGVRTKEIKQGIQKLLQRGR
Outline: as §1

OR56A3 (Homo sapiens) = molecular target: T6, OR56A3 (Homo sapiens) (UniProt Q8NH54)
T6 sequence (whole entry): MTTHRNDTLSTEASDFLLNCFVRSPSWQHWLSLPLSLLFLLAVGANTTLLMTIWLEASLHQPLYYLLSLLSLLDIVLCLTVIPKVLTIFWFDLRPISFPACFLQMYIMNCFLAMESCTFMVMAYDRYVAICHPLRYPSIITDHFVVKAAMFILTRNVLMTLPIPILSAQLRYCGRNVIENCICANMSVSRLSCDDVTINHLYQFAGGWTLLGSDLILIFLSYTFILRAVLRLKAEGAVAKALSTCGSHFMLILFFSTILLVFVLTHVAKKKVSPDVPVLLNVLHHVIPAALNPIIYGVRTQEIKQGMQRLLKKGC
Outline: as §1

OR56A5 (Homo sapiens) = molecular target: T7, OR56A5 (Homo sapiens) (UniProt P0C7T3)
T7 sequence (whole entry): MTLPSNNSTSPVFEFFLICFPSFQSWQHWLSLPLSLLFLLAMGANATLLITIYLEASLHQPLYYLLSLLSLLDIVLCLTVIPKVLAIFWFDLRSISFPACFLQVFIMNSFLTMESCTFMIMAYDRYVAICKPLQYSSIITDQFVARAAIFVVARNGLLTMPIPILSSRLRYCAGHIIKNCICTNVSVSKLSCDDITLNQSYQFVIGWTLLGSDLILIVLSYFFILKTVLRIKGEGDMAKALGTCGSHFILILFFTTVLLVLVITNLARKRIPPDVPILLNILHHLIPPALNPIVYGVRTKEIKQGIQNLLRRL
Outline: as §1

OR56B1 (Homo sapiens) = molecular target: T8, OR56B1 (Homo sapiens) (UniProt Q8NGI3)
T8 sequence (whole entry): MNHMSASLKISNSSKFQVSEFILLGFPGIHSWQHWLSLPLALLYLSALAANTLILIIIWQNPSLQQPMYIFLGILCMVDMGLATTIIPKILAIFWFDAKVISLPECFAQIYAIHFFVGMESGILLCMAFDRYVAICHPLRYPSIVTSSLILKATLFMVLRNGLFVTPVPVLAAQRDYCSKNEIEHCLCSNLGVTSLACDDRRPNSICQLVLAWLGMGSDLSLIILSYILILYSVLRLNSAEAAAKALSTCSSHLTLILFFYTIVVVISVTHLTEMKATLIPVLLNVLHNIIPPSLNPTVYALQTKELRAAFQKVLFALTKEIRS
Outline: as §1

OR56B4 (Homo sapiens) = molecular target: T9, OR56B4 (Homo sapiens) (UniProt Q8NH76)
T9 sequence (whole entry): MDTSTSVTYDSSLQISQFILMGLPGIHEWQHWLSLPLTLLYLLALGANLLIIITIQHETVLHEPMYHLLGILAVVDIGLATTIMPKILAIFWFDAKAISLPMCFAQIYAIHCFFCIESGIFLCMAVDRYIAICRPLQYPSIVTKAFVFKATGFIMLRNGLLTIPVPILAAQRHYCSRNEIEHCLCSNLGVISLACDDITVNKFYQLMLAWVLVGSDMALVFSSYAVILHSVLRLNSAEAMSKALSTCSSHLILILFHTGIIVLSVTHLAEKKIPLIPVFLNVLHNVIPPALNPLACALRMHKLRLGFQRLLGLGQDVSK
Outline: as §1

OR5A1 (Homo sapiens) = molecular target: T10, OR5A1 (Homo sapiens) (UniProt Q8NGJ0)
T10 sequence (whole entry): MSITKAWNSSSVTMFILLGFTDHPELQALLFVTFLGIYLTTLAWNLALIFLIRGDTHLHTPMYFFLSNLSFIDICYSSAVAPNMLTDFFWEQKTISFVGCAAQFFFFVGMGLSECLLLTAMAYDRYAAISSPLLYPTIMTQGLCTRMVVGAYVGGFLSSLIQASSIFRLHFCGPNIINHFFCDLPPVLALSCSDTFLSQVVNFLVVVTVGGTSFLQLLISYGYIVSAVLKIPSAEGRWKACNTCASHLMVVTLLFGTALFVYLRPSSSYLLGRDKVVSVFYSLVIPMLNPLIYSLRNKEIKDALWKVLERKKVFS
Outline: as §1

OR5A1 D183N = tested on: T11, OR5A1 D183N
T11 sequence (whole entry): T10 sequence (whole entry) with D183N
Outline: as §1

OR5A2 (Homo sapiens) = molecular target: T12, OR5A2 (Homo sapiens) (UniProt Q8NGI9)
T12 sequence (whole entry): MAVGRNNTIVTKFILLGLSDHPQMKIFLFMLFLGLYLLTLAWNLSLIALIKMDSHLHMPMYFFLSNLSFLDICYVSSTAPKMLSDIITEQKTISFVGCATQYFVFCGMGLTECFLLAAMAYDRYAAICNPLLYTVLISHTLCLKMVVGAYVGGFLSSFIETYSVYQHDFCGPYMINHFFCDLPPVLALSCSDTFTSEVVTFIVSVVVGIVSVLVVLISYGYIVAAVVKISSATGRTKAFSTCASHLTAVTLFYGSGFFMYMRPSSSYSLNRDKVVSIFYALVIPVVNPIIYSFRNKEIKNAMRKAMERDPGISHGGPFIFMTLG
Outline: as §1

OR5AC2 (Homo sapiens) = molecular target: T13, OR5AC2 (Homo sapiens) (UniProt Q9NZP5)
T13 sequence (whole entry): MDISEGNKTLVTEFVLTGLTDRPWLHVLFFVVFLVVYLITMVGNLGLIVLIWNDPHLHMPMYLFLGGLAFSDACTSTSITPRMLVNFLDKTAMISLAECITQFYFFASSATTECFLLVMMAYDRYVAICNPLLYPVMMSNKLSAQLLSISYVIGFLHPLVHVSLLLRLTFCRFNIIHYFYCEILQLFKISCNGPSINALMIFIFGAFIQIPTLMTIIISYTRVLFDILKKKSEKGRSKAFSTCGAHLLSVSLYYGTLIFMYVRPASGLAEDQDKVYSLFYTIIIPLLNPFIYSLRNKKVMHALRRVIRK
Outline: as §1

OR5AK2 (Homo sapiens) = molecular target: T14, OR5AK2 (Homo sapiens) (UniProt Q8NH90)
T14 sequence (whole entry): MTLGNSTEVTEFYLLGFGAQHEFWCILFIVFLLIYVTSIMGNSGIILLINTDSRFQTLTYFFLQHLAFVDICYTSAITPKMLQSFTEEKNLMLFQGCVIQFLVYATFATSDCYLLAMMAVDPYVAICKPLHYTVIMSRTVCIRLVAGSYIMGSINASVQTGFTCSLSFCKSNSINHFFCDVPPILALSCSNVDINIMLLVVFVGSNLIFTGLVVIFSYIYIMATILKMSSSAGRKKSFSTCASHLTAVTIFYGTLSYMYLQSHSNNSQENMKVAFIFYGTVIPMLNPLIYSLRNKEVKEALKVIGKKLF
Outline: as §1

OR5AN1 (Homo sapiens) = molecular target: T15, OR5AN1 (Homo sapiens) (UniProt Q8NGI8)
T15 sequence (whole entry): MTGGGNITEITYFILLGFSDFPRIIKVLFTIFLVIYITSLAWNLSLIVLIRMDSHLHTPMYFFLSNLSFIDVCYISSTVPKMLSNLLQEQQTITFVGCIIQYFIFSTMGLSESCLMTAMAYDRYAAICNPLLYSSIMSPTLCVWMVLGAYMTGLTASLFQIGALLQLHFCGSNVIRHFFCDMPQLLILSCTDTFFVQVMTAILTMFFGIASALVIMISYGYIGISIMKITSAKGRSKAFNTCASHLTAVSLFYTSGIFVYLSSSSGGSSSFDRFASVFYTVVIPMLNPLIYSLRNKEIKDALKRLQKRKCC
Outline: as §1

OR5AP2 (Homo sapiens) = molecular target: T16, OR5AP2 (Homo sapiens) (UniProt Q8NGF4)
T16 sequence (whole entry): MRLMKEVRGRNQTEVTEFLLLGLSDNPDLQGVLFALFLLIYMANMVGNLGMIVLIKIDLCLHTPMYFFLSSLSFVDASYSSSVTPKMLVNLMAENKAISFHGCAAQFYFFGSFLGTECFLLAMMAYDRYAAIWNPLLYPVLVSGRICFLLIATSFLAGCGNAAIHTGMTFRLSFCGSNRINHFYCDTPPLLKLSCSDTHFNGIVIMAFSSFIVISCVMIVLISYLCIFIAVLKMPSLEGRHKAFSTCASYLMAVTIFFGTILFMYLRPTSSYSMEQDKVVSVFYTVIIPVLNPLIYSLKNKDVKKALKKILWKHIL
Outline: as §1

Measured: odorant receptor agonist call

Cc1cnc(C)c(C)n1
inactive: OR52N4 (Homo sapiens) | OR52N5 (Homo sapiens) | OR52R1 (Homo sapiens) | OR52W1 (Homo sapiens) | OR56A1 (Homo sapiens) | OR56A3 (Homo sapiens) | OR56A5 (Homo sapiens) | OR56B1 (Homo sapiens) | OR56B4 (Homo sapiens) | OR5A1 (Homo sapiens) | OR5A1 D183N | OR5A2 (Homo sapiens) | OR5AC2 (Homo sapiens) | OR5AK2 (Homo sapiens) | OR5AN1 (Homo sapiens) | OR5AP2 (Homo sapiens)

CC1=CCC2CC1C2(C)C (stereo not drawn)
inactive: OR5AC2 (Homo sapiens)

CCC1OC(C)=C(O)C1=O (stereo not drawn)
inactive: OR52N4 (Homo sapiens) | OR52N5 (Homo sapiens) | OR52R1 (Homo sapiens) | OR52W1 (Homo sapiens) | OR56A1 (Homo sapiens) | OR56A3 (Homo sapiens) | OR56A5 (Homo sapiens) | OR56B1 (Homo sapiens) | OR56B4 (Homo sapiens) | OR5A1 (Homo sapiens) | OR5A1 D183N | OR5A2 (Homo sapiens) | OR5AC2 (Homo sapiens) | OR5AK2 (Homo sapiens) | OR5AN1 (Homo sapiens) | OR5AP2 (Homo sapiens)
